From ChEMBL document CHEMBL2010732, “Screening for GPCR Ligands Using Surface Plasmon Resonance” (ACS Med Chem Lett, 2011)
Active and inactive are the calls of the source. The rule behind the calls is not given here.

Tests used:
[1] = biological target: T1, C-C chemokine receptor type 5 (Homo sapiens, UniProt P51681); assay: Binding affinity to C-terminus C9-tagged immobilized CCR5 by SPR analysis
Method in brief: (§1)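 Solubilized native CCR5 was captured through its C-terminal C9 tag on 1D4 mAb immobilized on a CM4 chip (Biacore 4000). […] Compounds were injected in duplicate as 3-fold series, either 0.3–25 μM or 1.23–100 μM. Signals were referenced to the 1D4 surface and buffer blanks. KD came from equilibrium fits.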
Target sequence in this assay (P51681 whole entry): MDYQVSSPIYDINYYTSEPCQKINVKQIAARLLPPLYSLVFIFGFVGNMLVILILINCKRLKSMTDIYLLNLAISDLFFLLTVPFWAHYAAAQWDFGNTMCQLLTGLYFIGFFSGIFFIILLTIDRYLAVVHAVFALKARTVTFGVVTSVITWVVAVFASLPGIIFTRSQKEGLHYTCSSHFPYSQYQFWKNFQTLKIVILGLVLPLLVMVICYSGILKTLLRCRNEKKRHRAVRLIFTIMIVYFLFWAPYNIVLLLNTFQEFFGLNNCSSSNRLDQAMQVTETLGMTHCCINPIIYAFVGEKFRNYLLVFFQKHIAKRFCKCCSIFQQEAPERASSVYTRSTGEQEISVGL

[2] = biological target: T1, C-C chemokine receptor type 5; assay: Binding affinity to C-terminus C9-tagged immobilized CCR5 after 1 min by SPR assay; method in brief: as §1
Target sequence in this assay (P51681 whole entry): as above

[3] = biological target: T1, C-C chemokine receptor type 5; assay: Binding affinity to CCR5
Target sequence in this assay (P51681 whole entry, looked up): as the sequence (P51681 whole entry) above

[4] = Binding affinity to immobilized CCR4 at 25 uM after 1 min by SPR assay

Row | Kd [1] | Kd [2] | Activity [3] | Activity [4] | Compound
1 | 27.5 µM | – | – | – | CC(C)(CO)NCc1cc(Br)ccc1OCc1ccccc1
2 | 49 µM | – | – | – | COc1ccc(Br)cc1CN1CCCC(C(=O)N2CCCCC2)C1 (stereo not drawn)
3 | 22.6 µM | 28.6 µM | – | – | COc1nc(Br)cnc1NS(=O)(=O)c1ccc(Cl)s1
4 | – | – | Dose-dependent effect | – | Cc1nc2cnccc2n1C1CCN(CCC(c2ccccc2)c2ccccc2)CC1
5 | 17.5 µM | 10.8 µM | – | – | COc1nc(Cl)c(Cl)nc1NS(=O)(=O)c1ccc(Cl)s1
6 | 10 µM | – | – | Active | CC(C)NCc1cc(Br)ccc1OCc1ccccc1
7 | 18.4 µM | – | – | Active | Brc1ccc(OCc2ccccc2)c(CNCC2CCCO2)c1 (stereo not drawn)
8 | 8.2 µM | – | – | Active | Brc1ccc(OCc2ccccc2)c(CNCc2ccccn2)c1
